In ChEMBL document CHEMBL1275496, “In vivo pharmacodynamic target investigation for micafungin against Candida albicans and C. glabrata in a neutropenic murine candidiasis model” (Antimicrob Agents Chemother, 2008):
In brackets after ≈: the same amount, converted by molar mass. *1 amine or outer side, *2 acyl side, *3 side chain or, on linkers, in order; H or OH if unused. Where a SMILES comes first, the peptide text is derived from it. Bridges are numbered along the chain shown (N, C = ends). [ ]: non-standard residue; d: D form. The star is where a group is joined. hTyr(3S-OH,4S-OH,3'-OSO3H) = N[C@H](C(=O)O)[C@H](O)[C@@H](O)c1ccc(O)c(OS(=O)(=O)O)c1; Orn(4R-OH,5R-OH) = O=C([C@H](C[C@@H](O)[C@@H](O)N[*:3])N[*:1])[*:2]; Pro(3S-OH,4S-Me) = C[C@H]1CN[C@H](C(=O)O)[C@H]1O; X1 = CCCCCOc1ccc(-c2cc(-c3ccc(C(=O)*)cc3)no2)cc1; Gln(3R-OH) = NC(=O)C[C@@H](O)[C@H](N)C(=O)O; Hyp = O=C(O)[C@@H]1C[C@@H](O)CN1

Assays:
Type in all cases: functional
[1] = Ratio of AUC in ICR/Swiss neutropenic mouse at static dose of 2.84 mg/kg, ip after 24 hrs to MIC for Candida albicans isolate 98-210; conditions: route intraperitoneal
[2] = Ratio of AUC in ICR/Swiss neutropenic mouse at static dose of 1.98 mg/kg, ip after 24 hrs to MIC for Candida albicans isolate 580; conditions: route intraperitoneal
[3] = Ratio of AUC in ICR/Swiss neutropenic mouse at static dose of 0.06 mg/kg, ip after 24 hrs to MIC for Candida glabrata isolate 32930; conditions: route intraperitoneal
[4] = Ratio of AUC in ICR/Swiss neutropenic mouse at static dose of 3.88 mg/kg, ip after 24 hrs to MIC for Candida glabrata isolate 33616; conditions: route intraperitoneal
[5] = Ratio of fAUC in ICR/Swiss neutropenic mouse at static dose of 1.98 mg/kg, ip after 24 hrs to MIC for Candida albicans isolate 580; conditions: route intraperitoneal
[6] = Ratio of fAUC in ICR/Swiss neutropenic mouse at static dose of 2.84 mg/kg, ip after 24 hrs to MIC for Candida albicans isolate K1; conditions: route intraperitoneal
[7] = Ratio of fAUC in ICR/Swiss neutropenic mouse at static dose of 2.4 mg/kg, ip after 24 hrs to MIC for Candida glabrata isolate 35315; conditions: route intraperitoneal
[8] = Ratio of fAUC in ICR/Swiss neutropenic mouse at static dose of 9.25 mg/kg, ip after 24 hrs to MIC for Candida glabrata isolate 37661; conditions: route intraperitoneal
[9] = Ratio of fAUC in ICR/Swiss neutropenic mouse at static dose of 1.80 mg/kg, ip after 24 hrs to MIC for Candida glabrata isolate 5592; conditions: dose 1.8 mg/kg; route intraperitoneal
[10] = Ratio of fAUC in ICR/Swiss neutropenic mouse at static dose of 0.90 mg/kg, ip after 24 hrs to MIC for Candida glabrata isolate 5376; conditions: dose 0.9 mg/kg; route intraperitoneal
[11] = Ratio of fAUC in ICR/Swiss neutropenic mouse at static dose of 3.76 mg/kg, ip after 24 hrs to MIC for Candida glabrata isolate 570; conditions: route intraperitoneal
[12] = Ratio of AUC in ICR/Swiss neutropenic mouse at 1-Log kill dose of 10.4 mg/kg, ip after 24 hrs to MIC for Candida albicans isolate 98-210; conditions: route intraperitoneal
[13] = Ratio of AUC in ICR/Swiss neutropenic mouse at 1-Log kill dose of 4.08 mg/kg, ip after 24 hrs to MIC for Candida albicans isolate K1; conditions: route intraperitoneal
[14] = Ratio of AUC in ICR/Swiss neutropenic mouse at 1-Log kill dose of 4.26 mg/kg, ip after 24 hrs to MIC for Candida glabrata isolate 34341; conditions: route intraperitoneal
[15] = Ratio of AUC in ICR/Swiss neutropenic mouse at 1-Log kill dose of 6.70 mg/kg, ip after 24 hrs to MIC for Candida glabrata isolate 570; conditions: dose 6.7 mg/kg; route intraperitoneal
[16] = Ratio of AUC in ICR/Swiss neutropenic mouse at 1-Log kill dose of 7.89 mg/kg, ip after 24 hrs to MIC for Candida glabrata isolate 33616; conditions: route intraperitoneal
[17] = Ratio of fAUC in ICR/Swiss neutropenic mouse at 1-Log kill dose of 2.36 mg/kg, ip after 24 hrs to MIC for Candida albicans isolate 580; conditions: route intraperitoneal
[18] = Ratio of fAUC in ICR/Swiss neutropenic mouse at 1-Log kill dose of 4.08 mg/kg, ip after 24 hrs to MIC for Candida albicans isolate K1; conditions: route intraperitoneal
[19] = Ratio of fAUC in ICR/Swiss neutropenic mouse at 1-Log kill dose of 3.77 mg/kg, ip after 24 hrs to MIC for Candida glabrata isolate 35315; conditions: route intraperitoneal
[20] = Ratio of fAUC in ICR/Swiss neutropenic mouse at 1-Log kill dose of 20.6 mg/kg, ip after 24 hrs to MIC for Candida glabrata isolate 37661; conditions: route intraperitoneal
[21] = Ratio of fAUC in ICR/Swiss neutropenic mouse at 1-Log kill dose of 4.26 mg/kg, ip after 24 hrs to MIC for Candida glabrata isolate 34341; conditions: route intraperitoneal
[22] = Ratio of fAUC in ICR/Swiss neutropenic mouse at 1-Log kill dose of 1.69 mg/kg, ip after 24 hrs to MIC for Candida glabrata isolate 32930; conditions: route intraperitoneal
Candida albicans [23] = experiment: Antifungal activity against Candida albicans
Summary of the method: (§1)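 Broth microdilution MIC per CLSI M27-A2. Two endpoints were read against the drug-free control well: partial inhibition (M1, CLSI recommended) and complete inhibition (M2). Tests were run in duplicate on four separate occasions, and the value is the mean.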

Candida albicans [24] = experiment: Antifungal activity against Candida albicans isolate K1 by CLSI method; summary of the method: as §1
Nakaseomyces glabratus [25] = experiment: Antifungal activity against Candida glabrata isolate 35315 by CLSI method
Summary of the method: (§2)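 Broth microdilution per CLSI M27-A2. The MIC was read at partial inhibition (M1) and at complete inhibition (M2) against the drug-free control. Done in duplicate on four separate occasions and reported as the mean.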

Nakaseomyces glabratus [26] = experiment: Antifungal activity against Candida glabrata isolate 34341 by CLSI method; summary of the method: as §2
Nakaseomyces glabratus [27] = experiment: Antifungal activity against Candida glabrata isolate 513 by CLSI method; summary of the method: as §1
Nakaseomyces glabratus [28] = experiment: Antifungal activity against Candida glabrata isolate 33616 by CLSI method; summary of the method: as §2
Nakaseomyces glabratus [29] = experiment: Fungistatic activity against Candida glabrata isolate 37661 infected in ICR/Swiss neutropenic mouse after 24 hrs
Summary of the method: (§3)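 Neutropenic female ICR/Swiss mice received cyclophosphamide sc at 150 mg/kg on day −4, 100 mg/kg on day −1 and 100 mg/kg on day +2. Mice were infected iv via the tail vein, and ip micafungin in 0.15 M NaCl started 2 h later. Six dose levels from 0.078 to 80 mg/kg/24 h were given q24h for 4 days, 3 mice per dose. Kidney CFU were counted at 96 h. The static dose was derived from a sigmoid Emax (Hill) fit.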

Nakaseomyces glabratus [30] = experiment: Fungistatic activity against Candida glabrata isolate 33609 infected in ICR/Swiss neutropenic mouse after 24 hrs; summary of the method: as §3
Nakaseomyces glabratus [31] = experiment: Fungistatic activity against Candida glabrata isolate 5376 infected in ICR/Swiss neutropenic mouse after 24 hrs; summary of the method: as §3
Nakaseomyces glabratus [32] = experiment: Fungistatic activity against Candida glabrata isolate 33616 infected in ICR/Swiss neutropenic mouse after 24 hrs; summary of the method: as §3
Nakaseomyces glabratus [33] = experiment: Antifungal activity against Candida glabrata isolate 35315 infected in ICR/Swiss neutropenic mouse assessed as dose required for 1-log kill after 24 hrs
Summary of the method: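 Neutropenic mice (cyclophosphamide sc 150 mg/kg day −4, 100 mg/kg day −1 and +2) infected iv by tail vein 2 h before therapy. Micafungin given ip every 24 h for 4 days at six fourfold-spaced dose levels, 0.078–80 mg/kg/24 h, 3 mice per group. Kidney CFU read at 96 h. Hill-model fit; dose giving 1 log10 below start-of-therapy burden.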

CCCCCOc1ccc(-c2cc(-c3ccc(C(=O)N[C@H]4C[C@@H](O)[C@@H](O)NC(=O)[C@@H]5[C@@H](O)[C@@H](C)CN5C(=O)[C@H]([C@H](O)CC(N)=O)NC(=O)[C@H]([C@H](O)[C@@H](O)c5ccc(O)c(OS(=O)(=O)O)c5)NC(=O)[C@@H]5C[C@@H](O)CN5C(=O)[C@H]([C@@H](C)O)NC4=O)cc3)no2)cc1 [MICAFUNGIN] (X1-[Orn(4R-OH,5R-OH)]T[Hyp][hTyr(3S-OH,4S-OH,3'-OSO3H)][Gln(3R-OH)][Pro(3S-OH,4S-Me)]; lactam 1-C)
RatioAUC/MIC [1]: 5200 | RatioAUC/MIC [2]: 7857 | RatioAUC/MIC [3]: 236 | RatioAUC/MIC [4]: 428 | fAUC/MIC [5]: 19.6 | fAUC/MIC [6]: 13 | fAUC/MIC [7]: 2.8 | fAUC/MIC [8]: 2.5 | fAUC/MIC [9]: 8.4 | fAUC/MIC [10]: 8.9 | fAUC/MIC [11]: 17.3 | RatioAUC/MIC [12]: 18400 | RatioAUC/MIC [13]: 7533 | RatioAUC/MIC [14]: 1960 | RatioAUC/MIC [15]: 12066 | RatioAUC/MIC [16]: 848 | fAUC/MIC [17]: 4.21 | fAUC/MIC [18]: 18.8 | fAUC/MIC [19]: 4.33 | fAUC/MIC [20]: 5.2 | fAUC/MIC [21]: 4.9 | fAUC/MIC [22]: 7.8 | MIC50 (Candida albicans [23]): 0.015 µg/mL (≈ 0.0118 µM) | MIC90 (Candida albicans [23]): 0.03 µg/mL (≈ 0.0236 µM) | MIC (Candida albicans [24]): 0.03 µg/mL (≈ 0.0236 µM) | MIC50 (Candida albicans [24]): 0.016 µg/mL (≈ 0.0126 µM) | MIC (Nakaseomyces glabratus [25]): 0.12 µg/mL (≈ 0.0945 µM) | MIC50 (Nakaseomyces glabratus [25]): 0.06 µg/mL (≈ 0.0472 µM) | MIC (Nakaseomyces glabratus [26]): 0.12 µg/mL (≈ 0.0945 µM) | MIC50 (Nakaseomyces glabratus [26]): 0.06 µg/mL (≈ 0.0472 µM) | MIC (Nakaseomyces glabratus [27]): 0.03 µg/mL (≈ 0.0236 µM) | MIC50 (Nakaseomyces glabratus [27]): 0.016 µg/mL (≈ 0.0126 µM) | MIC (Nakaseomyces glabratus [28]): 0.5 µg/mL (≈ 0.394 µM) | MIC50 (Nakaseomyces glabratus [28]): 0.25 µg/mL (≈ 0.197 µM) | Activity (Nakaseomyces glabratus [29]): 9.25 mg/kg | Activity (Nakaseomyces glabratus [30]): 0.41 mg/kg | Activity (Nakaseomyces glabratus [31]): 0.9 mg/kg | Activity (Nakaseomyces glabratus [32]): 3.88 mg/kg | Activity (Nakaseomyces glabratus [33]): 3.77 mg/kg
